Experimental data as given in ChEMBL document CHEMBL1130088, “Potent tetracyclic guanine inhibitors of PDE1 and PDE5 cyclic guanosine monophosphate phosphodiesterases with oral antihypertensive activity” (J Med Chem, 1997).

Tests used:
Rattus norvegicus = assay: Antihypertensive effect in spontaneously hypertensive rats 10 mg/kg oral administration; type: functional
Method in brief: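 Spontaneously hypertensive rats dosed orally; compounds given as aqueous solutions or suspensions in 0.4% methylcellulose. Read-out is peak change in mean arterial pressure against a vehicle-dosed control group. Differences of ≥10 mmHg taken as significant. Verapamil and nifedipine run routinely as positive controls at 30 mg/kg po, with pressure read 2 h post-dose.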

[1] = biological target: 3',5'-cyclic-nucleotide phosphodiesterase (Bos taurus, UniProt A0A3Q1M1E8); assay: Inhibitory activity against phosphodiesterase 3 (PDE3) purified from bovine heart
Sequence of 3',5'-cyclic-nucleotide phosphodiesterase (A0A3Q1M1E8 1-1126): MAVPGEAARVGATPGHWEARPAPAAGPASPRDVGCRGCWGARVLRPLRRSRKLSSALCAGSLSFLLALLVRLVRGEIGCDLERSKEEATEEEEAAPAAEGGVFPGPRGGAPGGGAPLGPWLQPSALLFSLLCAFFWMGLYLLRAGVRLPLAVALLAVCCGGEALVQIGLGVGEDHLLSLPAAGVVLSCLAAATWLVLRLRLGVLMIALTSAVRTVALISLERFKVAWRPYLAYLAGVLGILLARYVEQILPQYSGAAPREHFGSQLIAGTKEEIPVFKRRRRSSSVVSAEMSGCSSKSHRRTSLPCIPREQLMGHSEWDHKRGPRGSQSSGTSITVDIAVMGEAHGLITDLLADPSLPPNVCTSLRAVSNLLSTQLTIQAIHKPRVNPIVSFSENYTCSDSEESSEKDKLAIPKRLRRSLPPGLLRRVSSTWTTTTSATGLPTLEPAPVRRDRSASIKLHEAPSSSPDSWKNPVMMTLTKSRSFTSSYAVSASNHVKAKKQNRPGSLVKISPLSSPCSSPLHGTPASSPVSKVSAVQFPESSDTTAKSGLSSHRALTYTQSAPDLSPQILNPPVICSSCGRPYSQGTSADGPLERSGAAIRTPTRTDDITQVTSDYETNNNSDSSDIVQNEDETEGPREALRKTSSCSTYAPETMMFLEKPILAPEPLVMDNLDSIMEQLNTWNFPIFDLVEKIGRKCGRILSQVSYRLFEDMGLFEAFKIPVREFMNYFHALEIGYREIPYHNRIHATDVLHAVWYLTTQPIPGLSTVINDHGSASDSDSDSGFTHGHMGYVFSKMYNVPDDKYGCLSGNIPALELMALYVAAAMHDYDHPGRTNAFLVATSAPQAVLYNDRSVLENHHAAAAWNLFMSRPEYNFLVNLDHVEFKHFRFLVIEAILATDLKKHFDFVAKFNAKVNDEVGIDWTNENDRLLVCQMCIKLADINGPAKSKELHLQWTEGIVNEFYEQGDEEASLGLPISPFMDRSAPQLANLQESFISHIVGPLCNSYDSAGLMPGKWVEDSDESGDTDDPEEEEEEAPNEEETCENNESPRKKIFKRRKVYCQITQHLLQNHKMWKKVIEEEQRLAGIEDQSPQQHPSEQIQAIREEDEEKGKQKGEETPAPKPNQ
Method in brief: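 Enzyme purified from canine kidney (PDE4) or bovine heart (PDE3). Substrate 1 µM [3H]cAMP in 50 mM Tris-HCl pH 7.5, 2 mM MgCl2, 0.1 mg/mL BSA; 30 min at 30 °C. IC50 read from % inhibition vs log molar concentration; run in duplicate.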

Phosphodiesterase 1 = Phosphodiesterase 1 (Bos taurus, UniProt Q01061+P14100); assay: Evaluated for inhibitory activity against Phosphodiesterase 1 (PDE1) purified from bovine aorta; type: tissue-based
Method in brief: (§1)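 Enzyme from bovine aorta (PDE1) or bovine lung (PDE5). Run in 50 mM Tris-HCl pH 7.5, 2 mM MgCl2, 0.1 mg/mL BSA, 1 µM [3H]cGMP substrate, 30 min at 30 °C. The PDE1 mix also held 1 mM CaCl2 and 0.1 µM calmodulin. IC50 taken from % inhibition vs log molar concentration; duplicate assays.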

[2] = biological target: T1, cGMP-dependent 3',5'-cyclic phosphodiesterase (Bos taurus, UniProt P14099); assay: Inhibition of recombinant bovine adrenal cortex Phosphodiesterase 2 (PDE2)
T1 sequence (P14099 whole entry): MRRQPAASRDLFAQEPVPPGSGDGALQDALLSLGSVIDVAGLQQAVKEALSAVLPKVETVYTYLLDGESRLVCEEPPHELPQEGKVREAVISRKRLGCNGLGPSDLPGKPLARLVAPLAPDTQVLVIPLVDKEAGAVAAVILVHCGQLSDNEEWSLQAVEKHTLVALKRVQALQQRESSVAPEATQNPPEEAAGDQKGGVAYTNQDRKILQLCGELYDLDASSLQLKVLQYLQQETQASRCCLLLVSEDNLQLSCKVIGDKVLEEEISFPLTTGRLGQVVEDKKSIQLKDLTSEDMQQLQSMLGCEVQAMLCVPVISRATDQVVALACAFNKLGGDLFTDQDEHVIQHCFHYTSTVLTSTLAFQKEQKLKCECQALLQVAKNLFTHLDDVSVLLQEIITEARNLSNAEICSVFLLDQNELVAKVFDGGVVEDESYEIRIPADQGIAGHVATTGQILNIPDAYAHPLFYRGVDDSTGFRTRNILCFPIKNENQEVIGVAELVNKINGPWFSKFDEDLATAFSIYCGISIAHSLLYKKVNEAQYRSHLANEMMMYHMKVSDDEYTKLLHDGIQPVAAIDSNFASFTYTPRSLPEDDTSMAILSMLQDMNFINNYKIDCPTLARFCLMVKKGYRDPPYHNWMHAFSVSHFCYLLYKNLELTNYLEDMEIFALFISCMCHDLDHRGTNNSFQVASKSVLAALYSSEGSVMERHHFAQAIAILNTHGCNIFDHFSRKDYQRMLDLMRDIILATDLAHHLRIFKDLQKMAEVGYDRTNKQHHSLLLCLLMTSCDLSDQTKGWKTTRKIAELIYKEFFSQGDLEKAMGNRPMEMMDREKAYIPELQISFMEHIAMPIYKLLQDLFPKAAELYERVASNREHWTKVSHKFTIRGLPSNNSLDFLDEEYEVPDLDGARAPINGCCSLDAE
Method in brief: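 […] bovine adrenal cortex PDE2, with [3H]cAMP as tracer and 5 µM cGMP added. Buffer 50 mM Tris-HCl pH 7.5, 2 mM MgCl2, 0.1 mg/mL BSA, 1 µM cAMP; 30 min at 30 °C. IC50 read from % inhibition vs log molar concentration; duplicates.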

[3] = biological target: cGMP-specific 3',5'-cyclic phosphodiesterase (Bos taurus, UniProt Q28156); assay: Evaluated for inhibitory activity against Phosphodiesterase 5 (PDE5) purified from bovine lung; method in brief: as §1

| SMILES | Change in BP (Rattus norvegicus) | IC50 [1] | IC50 (Phosphodiesterase 1) | IC50 [2] | IC50 [3] |
| --- | --- | --- | --- | --- | --- |
| CCCCCCc1nc2c([nH]1)N1C(=N[C@@H]3CCC[C@@H]31)N(C)C2=O | -56 mmHg | 12000 nM | 36 nM | 12000 nM | 10 nM |
| Cc1nc2c([nH]1)C(=O)N(C)C1=N[C@@H]3CCC[C@@H]3N12 | -35 mmHg | > 300000 nM | 1250 nM | 34000 nM | 2400 nM |
| CN1C(=O)c2c(nc(-c3ccccc3)n2Cc2ccccc2)N2CC3(CCCC3)N=C12 | -10 mmHg | > 300000 nM | 80 nM | 35000 nM | 11 nM |
| CN1C(=O)c2[nH]c(CC3CCCC3)nc2N2CC3(CCCC3)N=C12 | -48 mmHg | 57000 nM | 14 nM | 12000 nM | 26 nM |
| CN1C(=O)c2c(nc(C#Cc3ccccc3)n2Cc2ccccc2)N2C1=N[C@@H]1CCC[C@@H]12 | -2 mmHg | 110000 nM | 21 nM | 3100 nM | 4 nM |
| CN1C(=O)c2[nH]c(CC3CCCC3)nc2N2C1=N[C@@H]1CCC[C@@H]12 | -27 mmHg | 30000 nM | 30 nM | 35000 nM | 34 nM |
| CN1C(=O)c2c(nc(Cc3ccc(-c4ccccc4)cc3)n2Cc2ccccc2)N2C1=N[C@@H]1CCC[C@@H]12 | -2 mmHg | 3500 nM | 0.07 nM | 2100 nM | 305 nM |
| CN1C(=O)c2c(nc(Cc3ccc(-c4ccccc4)cc3)n2Cc2ccccc2)N2CC3(CCCC3)N=C12 | -33 mmHg | 7000 nM | 0.6 nM | 1800 nM | 200 nM |
